From ChEMBL document CHEMBL1795210, “Synthesis and screening of (E)-1-(β-D-galactopyranosyl)-4-(aryl)but-3-ene-2-one against Mycobacterium tuberculosis” (2011)
≈ marks a conversion by molar mass, not a printed value.

The compounds below were run on Mycobacterium tuberculosis (assay: Antimicrobial activity against Mycobacterium tuberculosis H37Rv after 28 days by agar dilution method). Conditions: 672 h.
Type: functional
Outline: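 Agar dilution on Middlebrook 7H11 with OADC supplement. Compound serially diluted into the agar, […]. H37Rv inoculum from fresh 7H11 slants, set to 1 mg/mL wet weight in 0.05% Tween 80 saline, diluted 10^2 to about 10^7 cfu/mL; 5 µL spotted per tube. Incubated at 37 C, read at 28 days. MIC = lowest concentration giving complete growth inhibition.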
`O=C(/C=C/c1ccc(C(=O)O)cc1)C[C@@H]1O[C@H](CO)[C@H](O)[C@H](O)[C@H]1O` gave an MIC of 1.56 mg/L (≈ 4.43 µM). `COc1cc(/C=C/C(=O)C[C@@H]2O[C@H](CO)[C@H](O)[C@H](O)[C@H]2O)cc(OC)c1OC` was tested, and the MIC was 6.25 mg/L (≈ 15.7 µM). Compound `CC[C@@H](CO)NCCN[C@@H](CC)CO` [ETHAMBUTOL] has an MIC of 1.56 mg/L (≈ 7.64 µM). Work on `COc1ccc(/C=C/C(=O)C[C@@H]2O[C@H](CO)[C@H](O)[C@H](O)[C@H]2O)cc1Br` yielded an MIC greater than 12.5 mg/L. For `O=C(/C=C/c1ccc(CO)o1)C[C@@H]1O[C@H](CO)[C@H](O)[C@H](O)[C@H]1O`, the MIC was 1.56 mg/L (≈ 4.75 µM). `O=C(/C=C/c1ccc(-c2ccccc2[N+](=O)[O-])o1)C[C@@H]1O[C@H](CO)[C@H](O)[C@H](O)[C@H]1O` showed an MIC greater than 12.5 mg/L. Work on `O=C(/C=C/c1ccc(-c2ccccc2)cc1)C[C@@H]1O[C@H](CO)[C@H](O)[C@H](O)[C@H]1O` yielded an MIC of 6.25 mg/L (≈ 16.3 µM). For `O=C(/C=C/c1ccc2c(c1)OCO2)C[C@@H]1O[C@H](CO)[C@H](O)[C@H](O)[C@H]1O`, the MIC was 1.56 mg/L (≈ 4.43 µM). Compound `COc1cc(OC)c(/C=C/C(=O)C[C@@H]2O[C@H](CO)[C@H](O)[C@H](O)[C@H]2O)c(OC)c1` has an MIC of 6.25 mg/L (≈ 15.7 µM). `O=C(/C=C/c1cc(C(F)(F)F)ccc1C(F)(F)F)C[C@@H]1O[C@H](CO)[C@H](O)[C@H](O)[C@H]1O` gave an MIC of 12.5 mg/L (≈ 28.1 µM). Work on `O=C(/C=C/c1ccc(-c2ccc(Cl)cc2[N+](=O)[O-])o1)C[C@@H]1O[C@H](CO)[C@H](O)[C@H](O)[C@H]1O` yielded an MIC greater than 12.5 mg/L. `COc1c(O)cc(/C=C/C(=O)C[C@@H]2O[C@H](CO)[C@H](O)[C@H](O)[C@H]2O)cc1[N+](=O)[O-]` gave an MIC of 1.56 mg/L (≈ 3.91 µM). In the case of `O=C(/C=C/c1ccc2ccccc2n1)C[C@@H]1O[C@H](CO)[C@H](O)[C@H](O)[C@H]1O`, the MIC is reported as 3.13 mg/L (≈ 8.71 µM). `O=C(/C=C/c1cnc2ccccc2c1)C[C@@H]1O[C@H](CO)[C@H](O)[C@H](O)[C@H]1O` showed an MIC of 6.25 mg/L (≈ 17.4 µM). In the case of `C=Cc1cccc(/C=C/C(=O)C[C@@H]2O[C@H](CO)[C@H](O)[C@H](O)[C@H]2O)c1`, the MIC is reported as 3.13 mg/L (≈ 9.36 µM). With `COc1ccc(-c2ccc(/C=C/C(=O)C[C@@H]3O[C@H](CO)[C@H](O)[C@H](O)[C@H]3O)o2)cc1Cl` the MIC was 3.13 mg/L (≈ 7.13 µM). Work on `NNC(=O)c1ccncc1` [ISONIAZID] yielded an MIC of 0.05 mg/L (≈ 0.365 µM). Work on `CO[C@H]1/C=C/O[C@@]2(C)Oc3c(C)c(O)c4c(O)c(c(/C=N/N5CCN(C)CC5)c(O)c4c3C2=O)NC(=O)/C(C)=C\C=C\[C@H](C)[C@H](O)[C@@H](C)[C@@H](O)[C@@H](C)[C@H](OC(C)=O)[C@@H]1C` [RIFAMPIN] yielded an MIC of 0.1 mg/L (≈ 0.122 µM). `C#Cc1ccccc1/C=C/C(=O)C[C@@H]1O[C@H](CO)[C@H](O)[C@H](O)[C@H]1O` showed an MIC greater than 12.5 mg/L. `O=C(/C=C/c1ccc(N(CCO)CCO)cc1)C[C@@H]1O[C@H](CO)[C@H](O)[C@H](O)[C@H]1O` gave an MIC of 6.25 mg/L (≈ 15.2 µM). For `CN(C)c1ccc(/C=C/C(=O)C[C@@H]2O[C@H](CO)[C@H](O)[C@H](O)[C@H]2O)cc1`, the MIC was 1.56 mg/L (≈ 4.44 µM). With `O=C(/C=C/c1ccc2cccc(O)c2n1)C[C@@H]1O[C@H](CO)[C@H](O)[C@H](O)[C@H]1O` the MIC was 3.13 mg/L (≈ 8.34 µM).
